Test results published in publication PMC12222688 (Scientific Reports, 2025).

Target: plasma kallikrein (pKal) (Homo sapiens, UniProt P03952)
Assay: cell-free fluorogenic substrate enzyme activity assay with recombinant pKal
Type: biochemical
Outline: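 Human recombinant plasma kallikrein was dissolved in deionized water and used with its protein-specific fluorogenic substrate under cell-free conditions. Test compound, at concentrations up to 3000 µg/mL, was incubated with substrate solution for 30 min at 37 °C. Fluorescence was read on a microplate reader. Autofluorescence was subtracted, and relative fluorescence units were normalized to blank samples.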

plasma kallikrein (pKal), sequence (P03952 20-390): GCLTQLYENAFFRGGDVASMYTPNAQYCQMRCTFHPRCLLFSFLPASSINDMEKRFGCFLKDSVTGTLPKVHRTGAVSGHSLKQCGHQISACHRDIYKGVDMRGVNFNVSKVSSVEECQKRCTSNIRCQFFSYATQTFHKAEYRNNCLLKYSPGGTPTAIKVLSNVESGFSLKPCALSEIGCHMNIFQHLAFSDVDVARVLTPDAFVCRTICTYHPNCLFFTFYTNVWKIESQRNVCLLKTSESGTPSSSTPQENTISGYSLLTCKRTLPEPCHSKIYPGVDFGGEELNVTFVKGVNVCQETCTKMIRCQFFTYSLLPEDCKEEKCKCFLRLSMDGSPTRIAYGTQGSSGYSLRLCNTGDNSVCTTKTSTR
plasma kallikrein (pKal), sequence (P03952 391-638): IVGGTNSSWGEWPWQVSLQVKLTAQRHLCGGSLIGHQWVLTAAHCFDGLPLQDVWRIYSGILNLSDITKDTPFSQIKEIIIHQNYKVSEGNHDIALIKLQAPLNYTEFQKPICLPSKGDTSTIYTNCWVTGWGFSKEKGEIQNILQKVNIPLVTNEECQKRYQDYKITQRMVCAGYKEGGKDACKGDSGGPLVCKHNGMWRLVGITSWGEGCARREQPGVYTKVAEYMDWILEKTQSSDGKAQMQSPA

IC50: 313 µM
Structure (SMILES): C[C@@H]1O[C@@H](O[C@@H]2[C@@H](O)[C@H](OCCc3ccc(O)c(O)c3)O[C@H](CO)[C@H]2OC(=O)/C=C/c2ccc(O)c(O)c2)[C@H](O)[C@H](O)[C@H]1O [acteoside]
